One block for each compound: values may come before it. The source made the active and inactive calls. The rule behind the calls is not given here.
Tests used:
[1] = tested on: MDA-MB-231; experiment: Antiproliferative activity against human MDA-MB-231 cells harbouring STAT3 assessed as reduction in cell viability at upto 10 uM incubated for 72 hrs by CyQuant assay; assay type: functional, cell-based; settings: dose microM <=10, time 72.0 hrs
[2] = tested on: MDA-MB-468; experiment: Antiproliferative activity against human MDA-MB-468 cells harbouring STAT3 assessed as reduction in cell viability at upto 10 uM incubated for 72 hrs by CyQuant assay; assay type: functional, cell-based; settings: dose microM <=10, time 72.0 hrs
[3] = Inhibition of oligonucleotide [32P]-labelled 5'-AGATTTCTAGGAATTCAA probe binding to STAT5 homodimer in mouse NIH3T3 nuclear extract preincubated for 30 mins followed by MGFe probe addition by EMSA analysis
[4] = target: T1, Signal transducer and activator of transcription 3 (Mus musculus, UniProt P42227); experiment: Inhibition of oligonucleotide [32P]-labelled 5'-AGCITCATTTCCCGTAAATCCCTA probe binding to STAT3 SH2 domain (unknown origin) preincubated for 30 mins followed by hSIE probe addition by EMSA analysis
T1 sequence (P42227 whole entry, the tested form may be a part): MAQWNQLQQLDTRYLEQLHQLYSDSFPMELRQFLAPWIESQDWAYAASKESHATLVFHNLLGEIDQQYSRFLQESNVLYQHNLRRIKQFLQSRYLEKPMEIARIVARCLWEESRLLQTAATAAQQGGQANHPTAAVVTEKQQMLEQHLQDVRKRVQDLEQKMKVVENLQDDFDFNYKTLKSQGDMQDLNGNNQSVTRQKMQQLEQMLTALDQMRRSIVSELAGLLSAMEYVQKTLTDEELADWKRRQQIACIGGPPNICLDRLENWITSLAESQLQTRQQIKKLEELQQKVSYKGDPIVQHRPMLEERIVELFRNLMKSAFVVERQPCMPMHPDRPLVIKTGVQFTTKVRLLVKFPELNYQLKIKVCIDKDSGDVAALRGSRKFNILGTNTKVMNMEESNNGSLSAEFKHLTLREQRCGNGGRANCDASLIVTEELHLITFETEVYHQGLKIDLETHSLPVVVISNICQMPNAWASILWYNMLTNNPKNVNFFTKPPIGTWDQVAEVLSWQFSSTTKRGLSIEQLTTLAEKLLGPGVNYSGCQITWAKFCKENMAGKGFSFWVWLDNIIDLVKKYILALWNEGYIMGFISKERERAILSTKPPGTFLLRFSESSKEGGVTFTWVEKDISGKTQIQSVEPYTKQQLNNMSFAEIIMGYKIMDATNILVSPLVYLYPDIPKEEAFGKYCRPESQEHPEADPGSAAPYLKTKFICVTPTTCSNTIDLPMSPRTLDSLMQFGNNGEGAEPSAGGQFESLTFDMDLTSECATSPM

[5] = tested on: MDA-MB-231; experiment: Antiproliferative activity against human MDA-MB-231 cells assessed as reduction in cell viability incubated for 72 hrs by CyQuant assay; assay type: functional, cell-based; settings: MDA-MB-231, 72 h
[6] = tested on: MDA-MB-468; experiment: Antiproliferative activity against human MDA-MB-468 cells harbouring STAT3 assessed as reduction in cell viability incubated for 72 hrs by CyQuant assay; assay type: functional, cell-based; settings: MDA-MB-468, 72 h
[7] = tested on: MCF7; experiment: Antiproliferative activity against human MCF7 cells assessed as reduction in cell viability incubated for 72 hrs by CyQuant assay; assay type: functional, cell-based; settings: MCF7, 72 h
[8] = tested on: MCF-10A; experiment: Cytotoxicity against human MCF-10A cells assessed as reduction in cell viability incubated for 72 hrs by CyQuant assay; assay type: cell-based
[9] = tested on: MCF7; experiment: Antiproliferative activity against human MCF7 cells assessed as reduction in cell viability at 2 uM incubated for 24 hrs by Trypan blue exclusion dye based phase contrast microscopic analysis; assay type: functional
Method in brief: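 Cells in 6-well culture, untreated or treated once with 2 μM compound. Harvested every 24 h (up to 96 h) and counted as viable cells by trypan blue exclusion under phase-contrast microscopy. Counts plotted against duration of treatment.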

[10] = tested on: NIH3T3; experiment: Inhibition of oligonucleotide [32P]-labelled 5'-AGATTTCTAGGAATTCAA probe binding to STAT5 homodimer in mouse NIH3T3 nuclear extract at 10 uM preincubated for 30 mins followed by MGFe probe addition by EMSA analysis
[11] = target: T2, Signal transducer and activator of transcription 1 (Mus musculus) (UniProt P42225); experiment: Inhibition of oligonucleotide [32P]-labelled 5'-AGCITCATTTCCCGTAAATCCCTA probe binding to STAT1 homodimer in mouse NIH3T3 nuclear extract at 10 uM preincubated for 30 mins followed by hSIE probe addition by EMSA analysis
T2 sequence (whole entry): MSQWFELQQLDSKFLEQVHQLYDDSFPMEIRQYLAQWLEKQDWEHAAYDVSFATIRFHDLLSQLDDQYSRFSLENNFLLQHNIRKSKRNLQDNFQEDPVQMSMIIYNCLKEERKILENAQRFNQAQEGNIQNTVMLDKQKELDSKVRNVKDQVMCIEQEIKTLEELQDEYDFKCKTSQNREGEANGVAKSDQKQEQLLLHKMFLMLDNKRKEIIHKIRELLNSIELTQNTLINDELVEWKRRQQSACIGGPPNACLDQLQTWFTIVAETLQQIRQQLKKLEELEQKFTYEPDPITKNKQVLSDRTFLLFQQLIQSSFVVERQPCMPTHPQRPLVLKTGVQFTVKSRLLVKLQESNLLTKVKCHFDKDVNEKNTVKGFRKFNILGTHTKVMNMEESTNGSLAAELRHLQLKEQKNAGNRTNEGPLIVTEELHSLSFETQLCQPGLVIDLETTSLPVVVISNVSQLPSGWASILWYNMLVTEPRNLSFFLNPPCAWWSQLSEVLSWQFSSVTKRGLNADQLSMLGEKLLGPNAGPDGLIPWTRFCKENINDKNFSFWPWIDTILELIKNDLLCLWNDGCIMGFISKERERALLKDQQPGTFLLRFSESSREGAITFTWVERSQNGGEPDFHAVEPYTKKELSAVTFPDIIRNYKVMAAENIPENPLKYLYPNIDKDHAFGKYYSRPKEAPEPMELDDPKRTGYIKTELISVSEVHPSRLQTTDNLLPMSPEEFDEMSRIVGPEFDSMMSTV

[12] = target: Signal transducer and activator of transcription 3 (Homo sapiens) (UniProt P40763); experiment: Inhibition of oligonucleotide [32P]-labelled 5'-AGCITCATTTCCCGTAAATCCCTA hSIE probe binding to STAT3 in human MDA-MB-468 cell nuclear extract at 5 uM by EMSA analysis; settings: time upper […], TDE = time-dependent effect
Signal transducer and activator of transcription 3 (Homo sapiens), sequence (P40763 whole entry): as the sequence (P42227 whole entry, the tested form may be a part) above, with D760E counted along it

[13] = tested on: MDA-MB-231; experiment: Anticlonogenic activity against human MDA-MB-231 cells assessed as inhibition of colony formation upto 1 uM incubated for 4 hrs by crystal violet staining based assay; assay type: functional, cell-based; settings: dose microM <=1, time 4.0 hrs
Method in brief: (§1)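 MDA-MB-231 cells seeded as single-cell cultures (250 cells per well), treated once the next day with compound at 0–1 μM and grown until large colonies were visible. Colonies stained with crystal violet for 4 h and photographed. Three independent determinations.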

[14] = target: T1, Signal transducer and activator of transcription 3; experiment: Inhibition of oligonucleotide [32P]-labelled 5'-AGCITCATTTCCCGTAAATCCCTA probe binding to STAT3 SH2 domain in mouse NIH3T3/v-Src nuclear extract preincubated for 30 mins followed by hSIE probe addition by EMSA analysis; assay type: subcellular, Nucleus
[15] = tested on: MDA-MB-231; experiment: Anticlonogenic activity against human MDA-MB-231 cells assessed as inhibition of colony formation at 0.5 to 1 uM incubated for 4 hrs by crystal violet staining based assay; assay type: functional, cell-based; settings: dose 0.5-1 µM; method in brief: as §1

IC50 [3]: 9.3 µM
SMILES: O=C(O)c1ccc(N(Cc2ccc(C3CCCCC3)cc2)C(=O)[C@H]2CCN2S(=O)(=O)c2c(F)c(F)c(F)c(F)c2F)cc1O
Activity [1]: inactive
Activity [2]: inactive

IC50 [4]: > 2 µM
SMILES: O=C(NO)c1ccc(N(Cc2cnc(C3CCCCC3)cn2)C(=O)[C@H]2CCN2S(=O)(=O)c2c(F)c(F)c(F)c(F)c2F)c(F)c1

EC50 [5]: 1.8 µM
EC50 [6]: 1.8 µM
EC50 [7]: 3.8 µM
inhibition [10]: Active
inhibition [11]: Active
inhibition [12]: Tde
SMILES: CNC(=O)c1ccc(N(Cc2ccc(C3CCCCC3)cn2)C(=O)[C@H]2CCN2S(=O)(=O)c2c(F)c(F)c(F)c(F)c2F)cc1O
EC50 [8]: 4.6 µM
Activity [9]: inactive
inhibition [13]: inactive

IC50 [4]: > 2 µM
SMILES: NC(=O)c1ccc(N(Cc2ccc(C3CCCCC3)cn2)C(=O)[C@H]2CCN2S(=O)(=O)c2c(F)c(F)c(F)c(F)c2F)c(F)c1

SMILES: COC(=O)c1ccc(N(Cc2cnc(C3CCCCC3)cn2)C(=O)[C@H]2CCN2S(=O)(=O)c2c(F)c(F)c(F)c(F)c2F)c(F)c1
IC50 [14]: > 10 µM
EC50 [6]: 1.4 µM
EC50 [7]: 8.9 µM
EC50 [8]: 4 µM
inhibition [15]: Active

From ChEMBL document CHEMBL4706639, “Discovery of Novel Azetidine Amides as Potent Small-Molecule STAT3 Inhibitors” (J Med Chem, 2021)
